Results collected from several papers.
Lines come from different studies, so protocols differ.
Target: Serine/threonine-protein kinase 17A (STK17A, Homo sapiens, UniProt Q9UEE5)

SMILES	assay	setting	measurement	result
CN1CCc2cc(Nc3ncc(C4CC4)c(NCCCNC(=O)C4CCC4)n3)ccc2C1	enzyme activity, inhibitor, radiometric	1 µM	remaining activity	3%
Cc1c[nH]c2nccc(Oc3c(F)cc(Nc4cc(Cl)nc(N)n4)cc3F)c12	cell-free assay, competition with immobilised ligand	0.1 µM	remaining binding	100%
NS(=O)(=O)c1ccc(CNc2nc(Nc3cccc(NC(=O)N4CCCC4)c3)ncc2Br)cc1	enzyme activity, inhibitor, radiometric	1 µM	remaining activity	41%
CNC(=O)c1cc(Oc2ccc(NC(=O)Nc3ccc(Cl)c(C(F)(F)F)c3)cc2)ccn1	cell-free assay	0.3 µM	inhibition	-8%
CN1CC(Oc2cnc(C#N)cc2-c2ccn3nc(NC(=O)C4CC4)cc3c2)C1	enzyme activity, inhibitor	1 µM	inhibition	10%
CCCS(=O)(=O)Nc1ccc(F)c(C(=O)c2c[nH]c3ncc(-c4ccc(Cl)cc4)cc23)c1F	enzyme activity, inhibitor	1 µM	inhibition	< 10%
C#Cc1cccc(Nc2ncnc3cc(OCCOC)c(OCCOC)cc23)c1	cell-free assay	0.5 µM	remaining signal	99.7%
C=CC(=O)Nc1cc(Nc2nccc(Nc3cc(Cl)c(F)cc3C(C)(C)O)n2)c(OC)cc1N1CC[C@@H](N(C)C)C1	enzyme activity, inhibitor	1 µM	inhibition	1%
CCCOc1ccc([C@H]2[C@H](C(=O)O)[C@@H](c3ccc4c(c3)OCO4)CN2CC(=O)Nc2c(CC)cccc2CC)cc1	cell-free assay, competition with immobilised ligand	1 µM	remaining binding	92%
Brc1cnc(Nc2cccc(CN3CCOCC3)c2)nc1NCCc1c[nH]cn1	enzyme activity, inhibitor, radiometric	1 µM	remaining activity	8%
COc1ccc2cc(OCC3(C(=O)O)CN(C(=O)c4ccc(F)cc4)C3)ccc2c1	cell-free assay, competition with immobilised ligand	1 µM	remaining binding	81%
Cc1cc(NC(=O)c2cccc3cc(-c4cccc5[nH]nc(N)c45)ccc23)ccc1F	enzyme activity, inhibitor	0.1 µM	activity vs control	81%
Cc1nn(CC(F)(F)F)cc1Nc1nccc(NCCc2cnc[nH]2)n1	enzyme activity, inhibitor, radiometric	1 µM	remaining activity	99%
Clc1ccc(Nc2nnc(Cc3ccncc3)c3ccccc23)cc1	cell-free assay	0.5 µM	remaining signal	99.4%
Cc1nn(CC(F)(F)F)cc1Nc1ncc(Br)c(NCCCNC(=O)C2CCC2)n1	enzyme activity, inhibitor, radiometric	1 µM	remaining activity	5%
CS(=O)(=O)N1CCCC(NC(=O)[C@H](CCC2CCCCC2)NC(=O)c2ccc(CNc3ncnc4c3nnn4-c3ccccc3)cc2)C1 (some centres unmarked)	cell-free assay, competition with immobilised ligand	0.1 µM	remaining binding	100%
N#CCCc1ccc2c(c1)-c1[nH]c3ccc([N+](=O)[O-])cc3c1CC(=O)N2	cell-free assay	0.5 µM	remaining signal	46.8%
NS(=O)(=O)c1ccc(CNc2nc(Nc3cccc(NC(=O)N4CCCC4)c3)ncc2C2CC2)cc1	enzyme activity, inhibitor, radiometric	1 µM	remaining activity	79%
CC(=O)C1=C(C)N(c2cccc(C(F)(F)F)c2)C(=O)N[C@@H]1c1ccc(C#N)nc1	cell-free assay, competition with immobilised ligand	1 µM	remaining binding	93.7%
Cc1ccc(Nc2nccc(N(C)c3ccc4c(C)n(C)nc4c3)n2)cc1S(N)(=O)=O	cell-free assay	10 µM	inhibition	14%
COc1cc2ncnc(Nc3ccc(F)c(Cl)c3)c2cc1OCCCN1CCOCC1	cell-free assay	0.5 µM	remaining signal	96%
C[C@@H](c1cccc(C#N)c1)n1cc(Cl)cc(C(N)=O)c1=N	cell-free assay, competition with immobilised ligand	1 µM	remaining binding	89%
O=C(Nc1cccc(Nc2ncc(Br)c(NCCc3cnc[nH]3)n2)c1)N1CCCC1	enzyme activity, inhibitor, radiometric	1 µM	remaining activity	6%
CC(C)c1ccc(NC(=O)c2cccs2)c(-c2nc3ccccc3[nH]c2=O)c1	enzyme activity, inhibitor	1 µM	activity vs control	91%
O=C1Nc2ccc(Cl)cc2C1=Cc1cc(Cl)c(O)c(Cl)c1	cell-free assay	0.5 µM	remaining signal	78.9%
N#CC1(c2ccccn2)CCN(Cc2cc(C(=O)N3CCCC3)c(=O)n3ccccc23)CC1	cell-free assay, competition with immobilised ligand	1 µM	remaining binding	96%
